ChEMBL document CHEMBL1157458, “Exploring the substituent effects on a novel series of C1'-dimethyl-aryl Delta8-tetrahydrocannabinol analogs” (Bioorg Med Chem, 2008)

How the values were obtained:
Homo sapiens = organism: Homo sapiens; experiment: Selectivity ratio of Ki for human CB1 receptor to Ki for human CB2 receptor
Cannabinoid receptor 1 = Cannabinoid receptor 1 (Homo sapiens, UniProt P21554); experiment: Displacement of [3H]CP-55940 from human CB1 receptor expressed in HEK293 cells; assay type: cell-based
Sequence of Cannabinoid receptor 1 (P21554 whole entry): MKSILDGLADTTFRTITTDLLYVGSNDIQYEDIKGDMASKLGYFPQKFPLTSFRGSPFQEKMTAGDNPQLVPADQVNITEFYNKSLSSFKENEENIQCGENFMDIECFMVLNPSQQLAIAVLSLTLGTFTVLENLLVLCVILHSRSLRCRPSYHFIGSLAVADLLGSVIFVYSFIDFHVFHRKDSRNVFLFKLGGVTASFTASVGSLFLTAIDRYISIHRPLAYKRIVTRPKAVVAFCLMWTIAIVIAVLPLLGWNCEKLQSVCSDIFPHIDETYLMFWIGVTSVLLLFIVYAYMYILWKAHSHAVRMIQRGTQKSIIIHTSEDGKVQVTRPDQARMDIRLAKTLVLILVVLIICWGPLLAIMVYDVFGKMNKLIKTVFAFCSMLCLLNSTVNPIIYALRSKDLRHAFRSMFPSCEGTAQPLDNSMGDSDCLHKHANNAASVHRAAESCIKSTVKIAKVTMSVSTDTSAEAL

Cannabinoid receptor 2 = Cannabinoid receptor 2 (Homo sapiens, UniProt P34972); experiment: Displacement of [3H]CP-55940 from human CB2 receptor expressed in CHO-K1 cells; assay type: cell-based
Sequence of Cannabinoid receptor 2 (P34972 whole entry): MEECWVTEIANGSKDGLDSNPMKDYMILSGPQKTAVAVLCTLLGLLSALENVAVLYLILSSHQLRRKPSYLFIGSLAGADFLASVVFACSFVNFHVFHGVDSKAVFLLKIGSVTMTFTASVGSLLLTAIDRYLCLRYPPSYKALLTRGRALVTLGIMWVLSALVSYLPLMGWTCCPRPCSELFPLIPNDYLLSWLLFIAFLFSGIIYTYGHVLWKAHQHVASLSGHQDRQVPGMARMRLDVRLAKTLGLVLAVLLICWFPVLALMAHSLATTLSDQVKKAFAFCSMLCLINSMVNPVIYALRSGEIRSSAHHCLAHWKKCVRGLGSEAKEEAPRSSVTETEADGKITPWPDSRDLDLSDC

[1] = Cytotoxicity against human DBTRG-O5MG cells assessed as cell death after 18 hrs; assay type: functional, cell-based
Summary of the method: (§1)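 Glioma lines (U-87MG, T98G, LN-229, DBTRG-O5MG, primary MT310) plated at 70% confluency in 100 µl supplemented medium, left overnight at 37 °C to adhere. Cells were then exposed to escalating drug amounts for 18 h. Viability was measured by CCK-8 absorbance at 450 nm relative to untreated controls. Values are the mean of three data points per determination, three independent determinations.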

[2] = Cytotoxicity against human U87 cells by side flank model relative to control; assay type: functional, U-87MG ATCC; conditions: U-87 MG
[3] = Cytotoxicity against human LN229 cells assessed as cell death after 18 hrs; assay type: functional, cell-based; conditions: LN-229, 18 h; summary of the method: as §1
[4] = Cytotoxicity against human MT310 cells assessed as cell death after 18 hrs; assay type: functional, cell-based; summary of the method: as §1
T98G = experiment: Cytotoxicity against human T98G cells assessed as cell death after 18 hrs; assay type: functional, cell-based; summary of the method: as §1
[5] = Cytotoxicity against human U87MG cells assessed as cell death after 18 hrs; assay type: functional, U-87MG ATCC; summary of the method: as §1

Row | Compound | Ratio Ki (Homo sapiens) | Ki (Cannabinoid receptor 1) [nM] | Ki (Cannabinoid receptor 2) [nM] | EC50 [1] [nM] | EC50 [2] [nM] | EC50 [3] [nM] | EC50 [4] [nM] | EC50 (T98G) [nM] | Activity [5] [%]
1 | CC1=CC[C@@H]2[C@@H](C1)c1c(O)cc(C(C)(C)c3ccc(C(N)=O)cc3)cc1OC2(C)C | 1.01 |  |  |  |  |  |  |  | 
2 | CC1=CC[C@@H]2[C@@H](C1)c1c(O)cc(C(C)(C)c3cccc(Cl)c3)cc1OC2(C)C | 0.79 | 2.8 | 3.54 |  |  |  |  |  | 
3 | CC1=CC[C@@H]2[C@@H](C1)c1c(O)cc(C(C)(C)c3ccc(C)cc3)cc1OC2(C)C | 3.56 | 3.13 | 0.88 |  |  |  |  |  | 
4 | CC1=CC[C@@H]2[C@@H](C1)c1c(O)cc(C(C)(C)c3cccs3)cc1OC2(C)C | 4 | 1.08 | 0.27 | 2670 | 1830 | 2020 | 4100 | 2210 | 
5 | CC1=CC[C@@H]2[C@@H](C1)c1c(O)cc(C(C)(C)c3ccccc3)cc1OC2(C)C | 13.5 |  |  | 2270 | 3080 | 2630 | 4290 | 4680 | 75
6 | CC1=CC[C@@H]2[C@@H](C1)c1c(O)cc(C(C)(C)c3ccccc3C)cc1OC2(C)C | 3.23 | 34.4 | 10.7 |  |  |  |  |  | 
7 | CC1=CC[C@@H]2[C@@H](C1)c1c(O)cc(C(C)(C)c3ccc(C#N)cc3)cc1OC2(C)C | 3.66 | 9.25 | 2.53 |  |  |  |  |  | 
8 | CC1=CC[C@@H]2[C@@H](C1)c1c(O)cc(C(C)(C)c3cccc(C#N)c3)cc1OC2(C)C | 2.98 | 2.72 | 0.91 |  |  |  |  |  | 
9 | CC1=CC[C@@H]2[C@@H](C1)c1c(O)cc(C(C)(C)c3ccc(Cl)cc3)cc1OC2(C)C | 11.2 | 18.8 | 1.68 | 4610 | 3270 | 2870 | 7310 | 3400 | 
10 | CCCc1ccc(C(C)(C)c2cc(O)c3c(c2)OC(C)(C)[C@@H]2CC=C(C)C[C@@H]32)cc1 | 0.23 | 1.77 | 7.83 | 3580 | 3170 | 2440 | 6460 | 3630 | 
11 | CC1=CC[C@@H]2[C@@H](C1)c1c(O)cc(C(C)(C)c3cc(C)cc(C)c3)cc1OC2(C)C | 1.48 | 11 | 7.45 |  |  |  |  |  | 
12 | CC1=CC[C@@H]2[C@@H](C1)c1c(O)cc(C(C)(C)c3cccc(F)c3)cc1OC2(C)C | 5.84 | 5.26 | 0.9 |  |  |  |  |  | 
13 | CC1=CC[C@@H]2[C@@H](C1)c1c(O)cc(C(C)(C)c3ccc(F)cc3)cc1OC2(C)C | 6.14 | 76.1 | 12.4 | 3080 | 2550 | 2020 | 8780 | 3300 | 
14 | CC1=CC[C@@H]2[C@@H](C1)c1c(O)cc(C(C)(C)c3cccc(C)c3)cc1OC2(C)C | 2.24 | 2.53 | 1.13 |  |  |  |  |  | 
15 | CCc1ccc(C(C)(C)c2cc(O)c3c(c2)OC(C)(C)[C@@H]2CC=C(C)C[C@@H]32)cc1 | 2.76 | 1.85 | 0.67 | 3000 | 2520 | 1670 | 4110 | 3230 | 
16 | CC1=CC[C@@H]2[C@@H](C1)c1c(O)cc(C(C)(C)c3cccc(Br)c3)cc1OC2(C)C | 2.94 | 1.59 | 0.54 |  |  |  |  |  | 
17 | CC1=CC[C@@H]2[C@@H](C1)c1c(O)cc(C(C)(C)c3ccc(Br)cc3)cc1OC2(C)C | 3.26 | 5.03 | 1.54 |  |  |  |  |  | 
